Compound activity from PubChem BioAssay.
CASP6 VEID inh: inhibitors of human caspase-6 | purified caspase-6, Z-VEID-R110 cleavage fluorescence | inhibition, % at 12.5 µM | P55212 | AID 686996 | 350,000 tested, 0.53% active;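 active = mean inhibition across replicates at least about 35%, with every replicate also reaching that limit, limit read from the data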;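 also: 0% = median of neutral control wells and 100% = no fluorescence left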
Target sequence (P55212 24-179 limits assumed): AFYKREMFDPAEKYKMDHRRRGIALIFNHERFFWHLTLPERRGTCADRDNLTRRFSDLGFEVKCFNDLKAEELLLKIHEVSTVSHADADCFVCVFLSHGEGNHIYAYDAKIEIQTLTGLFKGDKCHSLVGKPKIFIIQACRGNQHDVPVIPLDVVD
Target sequence (P55212 194-293 limits assumed): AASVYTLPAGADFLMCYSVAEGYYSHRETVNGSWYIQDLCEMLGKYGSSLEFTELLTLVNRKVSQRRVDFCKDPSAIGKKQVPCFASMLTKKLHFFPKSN
DNMT1 inh: DNMT1 (human) enzyme inhibition | DNMT1 molecular beacon, Hinp1I cleavage, fluorescence | inhibition (reported as % activation of signal), % at 10 µM | AID 588458 | P26358 | 360,000 tested, 0.83% active; in the data active = inhibition above about 50%
SUMO1-SIM PPI: alters human SUMO1 binding to SIM partners. 360,000 tested, 0.33% active. SUMO1 binding to a labelled peptide, TR-FRET, 1 h. P63165. inhibition, % at 20 µM. AID 602429; in the data active = inhibition above about 37%
Target sequence (P63165 whole entry, looked up): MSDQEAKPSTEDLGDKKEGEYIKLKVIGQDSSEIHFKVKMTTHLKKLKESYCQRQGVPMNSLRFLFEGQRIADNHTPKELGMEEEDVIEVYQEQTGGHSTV
Scp-1 inhibitor: inhibitors of human Scp-1 phosphatase. Q9GZU7. inhibition, % at 20 µM. Recombinant Scp1, phosphopeptide, malachite green phosphate absorbance. AID 493091. 340,000 tested, 0.88% active;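 active = inhibition above about 50% at 20 µM, limit read from the data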;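 also: plate controls were DMSO wells with enzyme for no effect and wells lacking enzyme for full effect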
Target sequence (Q9GZU7 76-261 limits assumed): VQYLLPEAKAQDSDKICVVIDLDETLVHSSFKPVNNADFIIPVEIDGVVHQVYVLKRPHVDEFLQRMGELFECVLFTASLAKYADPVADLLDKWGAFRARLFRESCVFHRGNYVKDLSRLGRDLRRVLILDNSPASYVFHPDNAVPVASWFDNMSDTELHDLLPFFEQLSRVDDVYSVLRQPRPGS
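Times: enzyme reaction 45 min at room temperature, colour 5 min, stabilisation 30 min. Material: SCP-1 catalytic fragment, aa 76-261. Medium: Acidic Tris acetate buffer with magnesium and detergent. Signal: colorimetric free-phosphate detection, absorbance 630 nm. Read-out basis: % inhibition of SCP-1 phosphate liberation. Reagent: Phosphorylated 17-residue peptide substrate.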
STEP inh: blocks human striatal-enriched tyrosine phosphatase; P54829; recombinant STEP, OMFP fluorogenic substrate, fluorescence; inhibition, % at 20 µM; 360,000 tested, 0.25% active; AID 588621;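 active = inhibition at 20 µM, scaled per plate between control wells, above about 37%, limit read from the data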;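 also: 0% = DMSO with enzyme and substrate and 100% = substrate only without enzyme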
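Also added – OMFP at 25 µM · Test system – STEP tyrosine phosphatase · Technique – FITC-channel fluorescence of OMFP product · Schedule – 20 min at room temperature, dark · Evaluation – control-normalized % inhibition with plate pattern correction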
LMPTP inh: LMPTP (human) inhibition | inhibition, % at 20 µM | 360,000 tested, 0.22% active | P24666 | recombinant LMPTP-A, OMFP fluorogenic substrate, fluorescence intensity;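 active = compounds that cut the enzyme signal by at least half of the control window in the single-dose screen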;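 also: plate controls were DMSO wells with enzyme plus substrate for no effect and substrate without enzyme for full effect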
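Test system – LMPTP-A phosphatase enzyme · Quantity – 0.625 nM LMPTP-A final · Reagent – OMFP substrate, 400 µM final · Dosing – one test concentration per compound, 20 µM, with 3% DMSO overall · Timing – 50 min enzyme reaction at room temperature, protected from light · Detection – fluorescence intensity · Controls – substrate-only low control, DMSO enzyme-plus-substrate high control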
Scp-1 conf: Scp-1 (human) inhibition, single-dose confirmed; shares compounds with Scp-1 inhibitor; recombinant SCP-1 catalytic domain, phosphate release, malachite green absorbance; inhibition, % at 20 µM; 2,500 tested, 61% active; AID 540281;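 also: plate controls were DMSO with enzyme for no effect and buffer wells lacking enzyme for full effect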
MG interference: interferes with malachite green readout, flagging false Scp-1 hits. shares compounds with Scp-1 inhibitor. Colorimetric interference counterscreen, malachite green absorbance 630 nm. apparent inhibition (interference), % at 20 µM. 2,500 tested, under 10 active. AID 540313;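 also: compounds added after enzyme reaction finished so only phosphate colour detection is probed; plate controls were DMSO wells with completed Scp-1 reaction for no effect and substrate wells lacking enzyme for full effect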
Scp-1 Tm shift: binds human Scp-1, shifting its melting temperature | Recombinant SCP1, Sypro Orange thermal shift Tm | 1,500 tested, 25% active | shares compounds with Scp-1 inhibitor | thermal shift relative to vanadate control, % at 40 µM;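 active = substances whose mean melting-temperature shift, as a percentage of the reference inhibitor's shift, reaches about 5.3%, limit read from the data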;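 also: 0% = Tm of DMSO wells and 100% = Tm with sodium orthovanadate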
* = called active by the depositor; / = no result given. This is a sample that favours compounds with a hit; in the whole collection about 1.7% have one here.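 The calls were made as follows, unless noted: active = inhibition of at least 30% at 20 µM; inactive = the rest.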

SMILES	CASP6 VEID inh	DNMT1 inh	SUMO1-SIM PPI	Scp-1 inhibitor	STEP inh	LMPTP inh	Scp-1 conf	MG interference	others
COc1cc(/C=C/c2cccc[n+]2C)ccc1OCC(=O)Nc1cccc(Cl)c1	-25	-2	-27	70*	0	2	32*	-6	Scp-1 Tm shift=-6
O=C(CCC1CC(=O)Nc2ccccc21)NCc1ccc(F)cc1 (stereo not given)	-2	-10	1	-8	-2	-3	-8	-7
O=C1C=C(c2ccc3c(c2)OCO3)C[C@@H](c2ccc3c(c2)OCO3)C1	-2	6	-4	6	0	1	/	/
C=CC[C@H](CC(=O)NCCO)C(=O)NC[C@H](OC(=O)[C@@H](CC=C)Cc1ccc(F)cc1)c1ccccc1	2	0	1	-2	-2	0	/	/
Cc1ccc(OCC(=O)Nc2ccc(CN3CCOCC3)cc2)cc1	-10	1	1	70*	-1	0	-12	-15
CCc1nc2oc3ccccc3c(=O)c2c(=O)n1Cc1ccccc1	/	-1	4	-1	0	-2	/	/
O=C(CN1c2ccccc2S(=O)(=O)c2ccccc21)NCc1ccccc1	0	-5	6	-2	0	1	/	/
CCOC(=O)C1=C(C)NC(=O)NC1c1c(OCC(=O)N2CCCCC2)ccc2ccccc12 (stereo not given)	/	5	-4	-5	2	0	-8	-9
COc1ccc(N2CCN(C(=O)Cc3ccc(S(=O)(=O)N4CCOCC4)s3)CC2)cc1	9	28	-1	81*	0	10	69*	-12	Scp-1 Tm shift=4
COc1cc(/C=C/C(=O)O)cc(S(=O)(=O)N2CCc3ccccc3C2)c1OC	6	3	-2	-4	-1	0	/	/
COCCCNC(=S)N1CCN(c2nc(-c3ccc(F)cc3)cs2)CC1	0	3	-2	1	-1	1	/	/
Cc1cc(C)nc(SCSc2nc(C)cc(C)n2)n1	1	4	1	5	-4	-2	/	/
CN1CCN(C(=O)c2ccc(S(=O)(=O)c3ccc(Br)cc3)cc2)CC1	/	0	0	-12	0	1	/	/
NS(=O)(=O)c1ccc(NC(=S)Nc2ccc(F)c(F)c2)cc1	-1	2	-4	60*	-3	-1	-2	-11
C[C@@H]1CN([C@H](C)CO)C(=O)Cc2cc(NS(=O)(=O)c3cn(C)cn3)ccc2O[C@H]1CN(C)S(=O)(=O)c1ccc(Cl)cc1	3	4	1	65*	-1	0	0	-20
COc1ccccc1C1C(C(C)=O)=C(C)N=c2s/c(=C\c3cc(OC)c(OC)c(OC)c3)c(=O)n21 (stereo not given)	/	-6	-20	2	0	1	/	/
CCOc1ccc(-c2nnn(CC(=O)NCc3ccccc3)n2)cc1	4	4	2	57*	1	2	-9	-22
CCc1ccc(OCc2cccc(C(=O)N/N=C\c3cnn(C)c3C)c2)cc1	5	15	7	66*	4	14	78*	-4	Scp-1 Tm shift=-6
CCC(C)c1ccc(NC(=O)CC(C)=O)cc1 (stereo not given)	/	2	-7	-12	0	0	/	/
Cc1ccc(S(=O)(=O)c2cc(Nc3ccccc3)ccc2O)cc1	15	-23	-7	-6	-1	2	/	/
CCCCN(C(=O)CN1CC(C)OC(C)C1)c1c(N)n(CC(C)C)c(=O)[nH]c1=O (stereo not given)	1	1	0	0	-1	-2	/	/
Cc1cc(C)c(C#N)c(Cl)n1	-4	0	4	66*	-1	-1	-25	-21
NCCCCC(=O)O	0	-2	1	54*	-3	-3	-7	-11
CC(C(=O)N(C)C1CCS(=O)(=O)C1)N1C(=O)/C(=C/c2cccs2)SC1=S (stereo not given)	7	0	-41	-1	0	0	/	/
C[C@@H]1CN([C@H](C)CO)C(=O)CCCn2cc(nn2)CO[C@H]1CN(C)C(=O)CCC(F)(F)F	-2	10	2	/	-2	-2	/	/
SMILES	CASP6 VEID inh	DNMT1 inh	SUMO1-SIM PPI	Scp-1 inhibitor	STEP inh	LMPTP inh	Scp-1 conf	MG interference	others
O=C(Nc1nnc(-c2cccs2)o1)C1CC1	-2	4	-2	-6	-1	-2	/	/
CCCCN=C1SC(C(=O)Nc2sc3c(c2C(=O)OC)CCC3)C(N)=C1C(=O)N1CCOCC1 (stereo not given)	-1	-5	-3	-6	0	1	/	/
COc1ccc(S(=O)(=O)N(C)C[C@@H]2Oc3cc(Br)ccc3S(=O)(=O)N([C@H](C)CO)C[C@@H]2C)cc1	3	-1	-3	/	-1	0	/	/
Cc1nc(S/C(=C/c2ccc(-c3ccc(Cl)cc3)o2)C(=O)O)n[nH]1	/	-3	-1	12	2	0	/	/
Cc1oc2c(C)c3oc(=O)c(CC(=O)N[C@@H](CCCNC(N)=O)C(=O)O)c(C)c3cc2c1C	-4	33	30	52*	25	3	43*	-7	Scp-1 Tm shift=-7
CC(=O)N=c1c(C#N)cc2c(=O)n3cccc(C)c3nc2n1Cc1ccco1	7	49	20	70*	17	3	25	-19
O=c1c2ccccc2oc2nc(-c3ccco3)n(Cc3ccccc3)c(=O)c12	/	8	-18	50*	2	2	56*	-1	Scp-1 Tm shift=-1
Cc1ccc(NC(=O)CC(=O)Nc2ccc(C)c(C)c2)cc1C	3	6	4	62*	1	1	82*	-2	Scp-1 Tm shift=0
O=C(COc1ccc(OCc2ccccc2)cc1)NC1CCOC1=O (stereo not given)	/	-2	2	85*	-1	-2	-19	-19
CC(C)NC(=O)Nc1ccc2c(c1)C(=O)N([C@H](C)CO)C[C@H](C)[C@@H](CN(C)C(=O)NC(C)C)O2	5	-3	3	56*	1	0	19	1
Cc1ccc(-n2c(C)cc(C(=O)OCC(=O)N3CCOCC3)c2C)cc1	0	-6	-6	-12	0	-2	/	/
O=C(Nc1ccc(Br)cn1)c1coc(=O)c(Br)c1	33	9	-6	69*	2	-2	25	-7
Cc1nn(-c2ccccc2)c(Cl)c1/C=N/Nc1ccc(Cl)c(C(=O)O)c1	/	3	11	-2	-1	-1	/	/
CC=Cc1ccc2n(c1=O)C[C@@H]1[C@@H](CO)[C@H](C(=O)N(C)C)[C@H]2N1S(=O)(=O)c1ccccc1C (mixture of isomers)	-4	/	/	/	/	/	/	/
CN(C)CCNC(=O)Nc1ccc(F)cc1F	-3	0	4	2	4	-1	/	/
Cc1cccn2c(=O)c3cc(C(=O)NC4CCCC4)n(C)c3nc12	-2	-3	-19	68*	-1	1	-12	-11
